Laboratory results from ChEMBL document CHEMBL4177755, “Combating Drug-Resistant Fungi with Novel Imperfectly Amphipathic Palindromic Peptides” (J Med Chem, 2018).
Values after ≈ are worked out from the molar mass of the structure shown. Active and inactive are the calls of the source. The calls are words filed in the database; no cut-off is given here.

Key:
[1] = tested on: Lipid bilayer; assay: Binding affinity to phosphatidylcholine/cholesterol large unilamellar vesicle assessed as induction of calcein leakage at 2 to 32 uM after 15 mins by spectrofluorophotometric method; conditions: 0.25 h
In short: (§1)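 Large unilamellar vesicles were made from PG/CL/PE (2:1:7), PC/PE/PI/ergosterol (5:4:1:2) or PC/cholesterol (10:1), loaded with 70 mM calcein in Tris/NaCl/EDTA buffer at pH 7.4, frozen and thawed 20 times, and extruded through 100 nm filters. Free dye was removed by gel filtration, and peptide-induced calcein release was measured.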

[2] = tested on: Staphylococcus aureus; assay: Antibacterial activity against methicillin-resistant Staphylococcus aureus ATCC 4330 after 24 hrs; format: functional
In short: (§2)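 Modified NCCLS broth microdilution. Mid-log bacteria at (0.5−1) × 10^5 CFU/mL in MHB were mixed 1:1 with peptide serially diluted in 0.2% BSA and incubated 24 h at 37 °C. Absorbance was read at 492 nm; MIC is the lowest concentration inhibiting 95% of growth. At least 3 repeats.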

[3] = tested on: Escherichia coli; assay: Bactericidal activity against Escherichia coli ATCC 25922; format: functional
In short: (§3)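 Wells from the 24 h, 37 °C MHB microdilution plates (bacteria at a final (0.5−1) × 10^5 CFU/mL; peptide diluted in 0.2% BSA) were plated on agar and incubated overnight. MBC is the lowest concentration killing >99.9% of cells. Each test was reproduced at least 3 times.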

[4] = tested on: Salmonella typhimurium; assay: Bactericidal activity against Salmonella typhimurium ATCC 14028; format: functional, Salmonella enterica subsp. enterica serovar Typhimurium; in short: as §3
[5] = tested on: Escherichia coli; assay: Antibacterial activity against Escherichia coli ATCC 25922 after 18 hrs in presence of ZnCl2 by broth dilution method; format: functional
[6] = tested on: Escherichia coli; assay: Antibacterial activity against Escherichia coli ATCC 25922 after 18 hrs in presence of 12.5% human heat-inactivated serum by broth dilution method; format: functional
[7] = tested on: Escherichia coli; assay: Antibacterial activity against Escherichia coli ATCC 25922 after 24 hrs; format: functional
In short: (§4)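 Broth microdilution. Mid-log bacteria in MHB at a final (0.5−1) × 10^5 CFU/mL were mixed with equal volumes of peptide serially diluted in 0.2% BSA. Plates were incubated 24 h at 37 °C and read at A492. MIC is the lowest concentration inhibiting 95% of growth. Each test was repeated at least 3 times.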

[8] = tested on: Staphylococcus aureus; assay: Antibacterial activity against Staphylococcus aureus ATCC 29213 after 24 hrs; format: functional; in short: as §2
[9] = (§5) Antibacterial activity against Salmonella pullorum ATCC 7913 after 24 hrs; format: functional, Salmonella enterica subsp. enterica serovar Pullorum; conditions: Salmonella enterica, ATCC 7913, 24 h; in short: as §4
[10] = tested on: Escherichia coli; assay: Antibacterial activity against Escherichia coli ATCC 25922 after 18 hrs in presence of NH4Cl by broth dilution method; format: functional
[11] = tested on: Lipid bilayer; assay: Binding affinity to phosphatidylglycerol/cardiolipin/phosphatidylethanolamine large unilamellar vesicle assessed as induction of calcein leakage at 2 to 32 uM after 15 mins by spectrofluorophotometric method; in short: as §1
[12] = tested on: Salmonella typhimurium; assay: Antibacterial activity against Salmonella typhimurium ATCC 14028 after 24 hrs; format: functional, Salmonella enterica subsp. enterica serovar Typhimurium; in short: as §4
[13] = tested on: Escherichia coli; assay: Bactericidal activity against Escherichia coli 1005; format: functional; in short: as §3
[14] = (§6) Bactericidal activity against Salmonella pullorum ATCC 7913; format: functional, Salmonella enterica subsp. enterica serovar Pullorum; conditions: Salmonella enterica, read-out: MBC99.9; in short: as §3
[15] = tested on: Staphylococcus aureus; assay: Bactericidal activity against Staphylococcus aureus ATCC 25923; format: functional; in short: as §3
[16] = tested on: Staphylococcus epidermidis; assay: Antibacterial activity against Staphylococcus epidermidis ATCC 12228 after 24 hrs; format: functional; in short: as §4
[17] = tested on: Escherichia coli; assay: Antibacterial activity against Escherichia coli ATCC 25922 after 18 hrs in presence of 50% human heat-inactivated serum by broth dilution method; format: functional
[18] = tested on: Escherichia coli; assay: Antibacterial activity against Escherichia coli ATCC 25922 after 18 hrs in presence of KCl by broth dilution method; format: functional
[19] = tested on: Staphylococcus aureus; assay: Bactericidal activity against Staphylococcus aureus ATCC 29213; format: functional; in short: as §3
[20] = tested on: Escherichia coli; assay: Antibacterial activity against Escherichia coli ATCC 25922 after 18 hrs in presence of NaCl by broth dilution method; format: functional
[21] = tested on: Escherichia coli; assay: Antibacterial activity against Escherichia coli ATCC 25922 after 18 hrs in presence of FeCl3 by broth dilution method; format: functional
[22] = tested on: Staphylococcus aureus; assay: Bactericidal activity against methicillin-resistant Staphylococcus aureus ATCC 4330; format: functional
In short: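 Bacteria at (0.5−1) × 10^5 CFU/mL in MHB were exposed to serially diluted peptide (0.2% BSA) for 24 h at 37 °C, then 50 μL aliquots were plated on agar overnight. MBC is the lowest concentration killing >99.9% of cells. At least 3 repeats.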

[23] = tested on: Staphylococcus aureus; assay: Antibacterial activity against Staphylococcus aureus ATCC 25923 after 24 hrs; format: functional; in short: as §2
[24] = tested on: Escherichia coli; assay: Antibacterial activity against Escherichia coli 1005 after 24 hrs; format: functional; in short: as §4
[25] = tested on: Staphylococcus epidermidis; assay: Bactericidal activity against Staphylococcus epidermidis ATCC 12228; format: functional; in short: as §3
[26] = tested on: Escherichia coli; assay: Antibacterial activity against Escherichia coli ATCC 25922 after 18 hrs in presence of CaCl2 by broth dilution method; format: functional
[27] = tested on: Escherichia coli; assay: Antibacterial activity against Escherichia coli ATCC 25922 after 18 hrs in presence of 25% human heat-inactivated serum by broth dilution method; format: functional
[28] = tested on: Escherichia coli; assay: Antibacterial activity against Escherichia coli ATCC 25922 after 18 hrs in presence of MgCl2 by broth dilution method; format: functional
[29] = tested on: Salmonella enterica subsp. enterica serovar Pullorum; assay: as §5; format: functional; in short: as §4
[30] = tested on: Salmonella enterica subsp. enterica serovar Pullorum; assay: as §6; format: functional; in short: as §3
[31] = Salmonella enterica subsp. enterica serovar Typhimurium

With `O=C(O)c1cn(C2CC2)c2cc(N3CCNCC3)c(F)cc2c1=O` [CIPROFLOXACIN] the Activity [1] was “Not Active”, the MIC95 ([2]; ATCC 4330, 24 h) was 1 µM (≈ 0.331 µg/mL) and the MBC ([3]; read-out: MBC99.9) was 4 µM (≈ 1.33 µg/mL). The MBC ([4]; Salmonella enterica, read-out: MBC99.9) was 16 µM (≈ 5.3 µg/mL), the MIC ([5]; ATCC 25922, 18 h) was 2 µM and the MIC ([6]; ATCC 25922, 18 h) was 2 µM. For the same molecule, the MIC95 ([7]; ATCC 25922, 24 h) was 2 µM (≈ 0.663 µg/mL), the MIC95 ([8]; ATCC 29213, 24 h) was 4 µM (≈ 1.33 µg/mL) and the MIC95 [9] was 2 µM (≈ 0.663 µg/mL). The MIC ([10]; ATCC 25922, 18 h) was 2 µM, the Activity [11] was “inactive” and the MIC95 ([12]; Salmonella enterica, ATCC 14028, 24 h) was 8 µM (≈ 2.65 µg/mL). It also gave an MBC ([13]; read-out: MBC99.9) of 4 µM (≈ 1.33 µg/mL), an MBC [14] of 4 µM (≈ 1.33 µg/mL) and an MBC ([15]; read-out: MBC99.9) of 8 µM (≈ 2.65 µg/mL). It also gave an MIC95 ([16]; ATCC 12228, 24 h) of 2 µM (≈ 0.663 µg/mL), an MIC ([17]; ATCC 25922, 18 h) of 4 µM and an MIC ([18]; ATCC 25922, 18 h) of 2 µM. It also gave an MBC ([19]; read-out: MBC99.9) of 4 µM (≈ 1.33 µg/mL), an MIC ([20]; ATCC 25922, 18 h) of 2 µM and an MIC ([21]; ATCC 25922, 18 h) of 4 µM. It also gave an MBC ([22]; read-out: MBC99.9) of 1 µM (≈ 0.331 µg/mL), an MIC95 ([23]; ATCC 25923, 24 h) of 8 µM (≈ 2.65 µg/mL) and an MIC95 ([24]; Escherichia coli, 1005, 24 h) of 2 µM (≈ 0.663 µg/mL). For the same molecule, the MBC ([25]; read-out: MBC99.9) was 4 µM (≈ 1.33 µg/mL), the MIC ([26]; ATCC 25922, 18 h) was 8 µM and the MIC ([27]; ATCC 25922, 18 h) was 2 µM. For the same molecule, the MIC ([28]; ATCC 25922, 18 h) was 8 µM.

GENTAMICIN showed an MIC95 [2] of 8 µM, an MBC99.9 [3] of 2 µM and an MBC99.9 [4, 31] of 4 µM. For the same molecule, the MIC [5] was 2 µM, the MIC [6] was 1 µM and the MIC95 [7] was 1 µM. For the same molecule, the MIC95 [8] was 1 µM, the MIC95 [29] was 1 µM and the MIC [10] was 2 µM. It also gave an MIC95 [12, 31] of 2 µM, an MBC99.9 [13] of 1 µM and an MBC99.9 [30] of 2 µM. The MBC99.9 [15] was 1 µM, the MIC95 [16] was 0.5 µM and the MIC [17] was 2 µM. The MIC [18] was 1 µM, the MBC99.9 [19] was 1 µM and the MIC [20] was 2 µM. It also gave an MIC [21] of 1 µM, an MBC99.9 [22] of 8 µM and an MIC95 [23] of 1 µM. It also gave an MIC95 [24] of 0.5 µM, an MBC99.9 [25] of 1 µM and an MIC [26] of 1 µM. It also gave an MIC [27] of 1 µM and an MIC [28] of 1 µM.
